According to ChEMBL document CHEMBL1144893, “Discovery of a potent and selective protein kinase CK2 inhibitor by high-throughput docking” (J Med Chem, 2003):
Each block holds one molecule with its values, some of them ahead of it.

Legend:
[1] = molecular target: Insulin-like growth factor 1 receptor (Homo sapiens) (UniProt P08069); experiment: Inhibition of Type 1 insulin like growth factor receptor at 10 uM
In short: (§1)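 Filter-binding assay with recombinant GST-fused kinase domains expressed in baculovirus and purified over glutathione sepharose. [33P]-ATP was the phosphate donor and polyGluTyr (4:1) the acceptor. ATP was near Km: KDR, Flt-1, FGFR-1, Tek 8.0 μM; PDGFR-β, c-Kit, c-Met 1.0 μM; c-abl 5 μM; Her-1, Her-2 2.0 μM; c-Src 20 μM; IGF-1R 30 μM.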

[2] = molecular target: RAF proto-oncogene serine/threonine-protein kinase (Homo sapiens) (UniProt P04049); details: 10 uM
[3] = molecular target: Mast/stem cell growth factor receptor Kit (Homo sapiens) (UniProt P10721); experiment: Inhibition of Protein kinase Kit at 10 uM; in short: as §1
[4] = molecular target: T1, Casein kinase II (Homo sapiens) (UniProt P67870+P68400+P19784)
[5] = molecular target: Fibroblast growth factor receptor 1 (Homo sapiens) (UniProt P11362); experiment: Inhibition of Protein kinase fibroblast growth factor receptor 1 at 10 uM; in short: as §1
[6] = molecular target: Angiopoietin-1 receptor (Homo sapiens) (UniProt Q02763); experiment: Inhibition of Protein kinase TEK at 10 uM; in short: as §1
[7] = molecular target: Cyclin-dependent kinase 1 (Homo sapiens) (UniProt P06493); experiment: Inhibition of Cyclin dependent kinase 1 at 10 uM
In short: (§2)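 Run under conditions optimized for each kinase, with ATP near the enzyme's Km: CDK1 7.5 μM, PKA 50 μM.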

[8] = molecular target: Insulin receptor (Homo sapiens) (UniProt P06213); experiment: Inhibition of Insulin receptor at 10 uM
[9] = molecular target: Platelet-derived growth factor receptor beta (Homo sapiens) (UniProt P09619); experiment: Inhibition of Platelet derived growth factor receptor beta at 10 uM; in short: as §1
[10] = molecular target: Tyrosine-protein kinase ABL1 (Homo sapiens) (UniProt P00519); experiment: Inhibition of c-Abl tyrosine kinase at 10 uM; in short: as §1
[11] = molecular target: Epidermal growth factor receptor (Homo sapiens) (UniProt P00533); experiment: Inhibition of protein kinase HER-1 at 10 uM; in short: as §1
[12] = molecular target: Vascular endothelial growth factor receptor 1 (Homo sapiens) (UniProt P17948); experiment: Inhibition of Protein kinase Flt-1 at 10 uM; in short: as §1
[13] = molecular target: Serine/threonine-protein kinase AKT (Homo sapiens) (UniProt P31751+Q9Y243+P31749); experiment: Inhibition of Protein kinase B at 10 uM; assay type: protein assay
Serine/threonine-protein kinase AKT (Homo sapiens), sequence (P31749 whole entry, looked up): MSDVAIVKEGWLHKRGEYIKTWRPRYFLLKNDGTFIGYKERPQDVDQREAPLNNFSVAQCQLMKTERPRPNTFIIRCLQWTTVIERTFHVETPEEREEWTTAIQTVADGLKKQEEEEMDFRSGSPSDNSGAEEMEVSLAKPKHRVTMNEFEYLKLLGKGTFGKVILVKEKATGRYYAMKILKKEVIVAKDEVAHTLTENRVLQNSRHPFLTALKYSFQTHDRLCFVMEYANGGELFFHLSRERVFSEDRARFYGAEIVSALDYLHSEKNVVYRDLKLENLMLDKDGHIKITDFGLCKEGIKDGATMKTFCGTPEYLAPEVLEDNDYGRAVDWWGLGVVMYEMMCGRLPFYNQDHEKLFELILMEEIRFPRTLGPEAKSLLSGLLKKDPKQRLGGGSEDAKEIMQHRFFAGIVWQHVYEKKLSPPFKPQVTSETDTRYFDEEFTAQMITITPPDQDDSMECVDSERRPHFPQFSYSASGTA
Serine/threonine-protein kinase AKT (Homo sapiens), sequence (P31751 whole entry, looked up): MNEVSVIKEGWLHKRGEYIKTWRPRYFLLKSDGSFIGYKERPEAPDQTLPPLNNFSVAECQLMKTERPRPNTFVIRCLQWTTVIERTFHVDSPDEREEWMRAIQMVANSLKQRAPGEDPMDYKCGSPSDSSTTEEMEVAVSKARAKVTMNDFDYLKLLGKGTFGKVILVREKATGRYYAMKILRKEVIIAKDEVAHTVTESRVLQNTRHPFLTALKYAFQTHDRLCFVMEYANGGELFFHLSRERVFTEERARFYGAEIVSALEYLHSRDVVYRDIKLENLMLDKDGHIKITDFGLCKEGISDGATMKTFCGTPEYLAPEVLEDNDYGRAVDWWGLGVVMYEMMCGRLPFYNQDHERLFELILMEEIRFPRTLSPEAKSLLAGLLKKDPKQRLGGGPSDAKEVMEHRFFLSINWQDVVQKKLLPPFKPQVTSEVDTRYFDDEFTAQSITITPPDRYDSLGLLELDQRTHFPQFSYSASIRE
Serine/threonine-protein kinase AKT (Homo sapiens), sequence (Q9Y243 whole entry, looked up): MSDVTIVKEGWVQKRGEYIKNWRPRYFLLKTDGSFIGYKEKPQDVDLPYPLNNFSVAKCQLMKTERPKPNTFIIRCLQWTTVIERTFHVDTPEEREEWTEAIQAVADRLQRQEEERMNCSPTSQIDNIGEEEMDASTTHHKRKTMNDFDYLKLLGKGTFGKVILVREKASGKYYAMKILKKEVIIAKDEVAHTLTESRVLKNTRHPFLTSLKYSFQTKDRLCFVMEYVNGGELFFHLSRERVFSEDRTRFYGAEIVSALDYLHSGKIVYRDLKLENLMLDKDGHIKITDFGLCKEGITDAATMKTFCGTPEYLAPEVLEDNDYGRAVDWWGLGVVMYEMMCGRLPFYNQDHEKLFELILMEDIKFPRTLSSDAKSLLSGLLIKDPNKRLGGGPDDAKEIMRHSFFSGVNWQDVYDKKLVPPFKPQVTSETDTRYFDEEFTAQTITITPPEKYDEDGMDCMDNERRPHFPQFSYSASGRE

[14] = molecular target: T1, Casein kinase II (Homo sapiens); experiment: Inhibition of Casein kinase 2 at 10 uM; assay type: protein-complex assay
[15] = molecular target: cAMP-dependent protein kinase (PKA) (Homo sapiens) (UniProt P22694+P17612+P22612); experiment: Inhibition of Protein kinase A at 10 uM; assay type: protein assay; in short: as §2
[16] = molecular target: Receptor tyrosine-protein kinase erbB-2 (Homo sapiens) (UniProt P04626); experiment: Inhibition of protein kinase HER-2 at 10 uM; in short: as §1
Receptor tyrosine-protein kinase erbB-2 (Homo sapiens), sequence (P04626 whole entry, the tested form may be a part): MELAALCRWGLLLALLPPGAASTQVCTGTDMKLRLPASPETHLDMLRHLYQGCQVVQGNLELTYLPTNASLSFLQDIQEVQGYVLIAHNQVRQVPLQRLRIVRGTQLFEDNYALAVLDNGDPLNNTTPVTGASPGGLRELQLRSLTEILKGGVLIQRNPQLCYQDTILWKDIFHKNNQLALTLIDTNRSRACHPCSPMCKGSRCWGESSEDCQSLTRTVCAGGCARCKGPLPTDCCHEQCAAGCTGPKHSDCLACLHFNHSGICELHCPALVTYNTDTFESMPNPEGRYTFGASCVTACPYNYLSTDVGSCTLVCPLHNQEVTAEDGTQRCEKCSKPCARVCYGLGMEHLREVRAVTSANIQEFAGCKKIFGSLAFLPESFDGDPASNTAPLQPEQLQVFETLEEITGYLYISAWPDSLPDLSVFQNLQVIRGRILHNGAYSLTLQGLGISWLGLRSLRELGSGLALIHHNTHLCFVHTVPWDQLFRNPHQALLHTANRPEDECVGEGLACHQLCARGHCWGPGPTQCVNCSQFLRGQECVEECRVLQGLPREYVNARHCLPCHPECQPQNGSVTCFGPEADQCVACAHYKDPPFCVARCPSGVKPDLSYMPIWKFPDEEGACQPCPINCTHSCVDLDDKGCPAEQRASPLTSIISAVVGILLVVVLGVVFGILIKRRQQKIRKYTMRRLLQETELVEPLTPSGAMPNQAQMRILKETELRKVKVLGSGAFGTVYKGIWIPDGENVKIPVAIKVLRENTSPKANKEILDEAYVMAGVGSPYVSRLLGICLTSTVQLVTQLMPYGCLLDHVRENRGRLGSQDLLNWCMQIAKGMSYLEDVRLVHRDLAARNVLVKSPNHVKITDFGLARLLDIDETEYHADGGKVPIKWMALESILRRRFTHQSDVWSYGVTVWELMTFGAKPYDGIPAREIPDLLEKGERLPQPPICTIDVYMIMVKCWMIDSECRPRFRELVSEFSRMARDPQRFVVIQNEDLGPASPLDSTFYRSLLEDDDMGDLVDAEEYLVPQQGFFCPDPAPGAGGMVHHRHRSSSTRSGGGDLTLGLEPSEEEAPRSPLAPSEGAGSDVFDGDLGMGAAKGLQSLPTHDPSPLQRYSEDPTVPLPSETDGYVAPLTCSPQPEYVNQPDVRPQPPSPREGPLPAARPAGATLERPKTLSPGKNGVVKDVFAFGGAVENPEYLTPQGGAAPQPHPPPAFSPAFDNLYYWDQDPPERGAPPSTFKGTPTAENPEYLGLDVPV

[17] = molecular target: Vascular endothelial growth factor receptor 2 (Homo sapiens) (UniProt P35968); experiment: Inhibition of Kinase insert domain receptor (VEGFR2) at 10 uM; in short: as §1
[18] = molecular target: Receptor-type tyrosine-protein kinase FLT3 (Homo sapiens) (UniProt P36888); experiment: Inhibition of Protein kinase Flt-3 at 10 uM
Receptor-type tyrosine-protein kinase FLT3 (Homo sapiens), sequence (P36888 whole entry): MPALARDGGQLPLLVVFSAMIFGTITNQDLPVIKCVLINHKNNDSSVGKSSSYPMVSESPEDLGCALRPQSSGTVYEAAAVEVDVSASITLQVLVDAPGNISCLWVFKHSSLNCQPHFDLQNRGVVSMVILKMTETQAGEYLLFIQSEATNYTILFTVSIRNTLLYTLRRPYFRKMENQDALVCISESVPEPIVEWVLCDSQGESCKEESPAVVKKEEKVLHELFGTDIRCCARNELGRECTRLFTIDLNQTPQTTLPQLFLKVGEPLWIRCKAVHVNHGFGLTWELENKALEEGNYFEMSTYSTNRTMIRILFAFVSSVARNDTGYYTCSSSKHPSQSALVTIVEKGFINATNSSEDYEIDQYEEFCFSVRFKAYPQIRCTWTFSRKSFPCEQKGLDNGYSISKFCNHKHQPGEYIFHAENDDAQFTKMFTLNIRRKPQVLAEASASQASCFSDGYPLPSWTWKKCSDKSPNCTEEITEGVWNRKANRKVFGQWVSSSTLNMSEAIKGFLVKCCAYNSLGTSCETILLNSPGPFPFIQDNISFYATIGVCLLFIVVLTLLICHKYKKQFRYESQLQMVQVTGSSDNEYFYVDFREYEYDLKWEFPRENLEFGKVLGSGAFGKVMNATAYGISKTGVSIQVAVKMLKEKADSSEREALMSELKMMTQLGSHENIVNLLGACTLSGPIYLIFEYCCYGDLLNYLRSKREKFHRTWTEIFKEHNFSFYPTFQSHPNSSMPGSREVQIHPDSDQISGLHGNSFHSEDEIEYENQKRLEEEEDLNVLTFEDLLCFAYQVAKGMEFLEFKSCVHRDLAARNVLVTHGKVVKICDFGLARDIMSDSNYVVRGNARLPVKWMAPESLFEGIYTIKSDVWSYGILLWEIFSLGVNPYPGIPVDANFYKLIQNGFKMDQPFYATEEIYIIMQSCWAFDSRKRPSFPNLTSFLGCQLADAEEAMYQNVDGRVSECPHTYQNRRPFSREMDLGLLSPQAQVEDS

[19] = molecular target: Vascular endothelial growth factor receptor 3 (Homo sapiens) (UniProt P35916); details: 10 uM
[20] = molecular target: Hepatocyte growth factor receptor (Homo sapiens) (UniProt P08581); experiment: Inhibition of Protein kinase Met at 10 uM; in short: as §1
Hepatocyte growth factor receptor (Homo sapiens), sequence (P08581 whole entry): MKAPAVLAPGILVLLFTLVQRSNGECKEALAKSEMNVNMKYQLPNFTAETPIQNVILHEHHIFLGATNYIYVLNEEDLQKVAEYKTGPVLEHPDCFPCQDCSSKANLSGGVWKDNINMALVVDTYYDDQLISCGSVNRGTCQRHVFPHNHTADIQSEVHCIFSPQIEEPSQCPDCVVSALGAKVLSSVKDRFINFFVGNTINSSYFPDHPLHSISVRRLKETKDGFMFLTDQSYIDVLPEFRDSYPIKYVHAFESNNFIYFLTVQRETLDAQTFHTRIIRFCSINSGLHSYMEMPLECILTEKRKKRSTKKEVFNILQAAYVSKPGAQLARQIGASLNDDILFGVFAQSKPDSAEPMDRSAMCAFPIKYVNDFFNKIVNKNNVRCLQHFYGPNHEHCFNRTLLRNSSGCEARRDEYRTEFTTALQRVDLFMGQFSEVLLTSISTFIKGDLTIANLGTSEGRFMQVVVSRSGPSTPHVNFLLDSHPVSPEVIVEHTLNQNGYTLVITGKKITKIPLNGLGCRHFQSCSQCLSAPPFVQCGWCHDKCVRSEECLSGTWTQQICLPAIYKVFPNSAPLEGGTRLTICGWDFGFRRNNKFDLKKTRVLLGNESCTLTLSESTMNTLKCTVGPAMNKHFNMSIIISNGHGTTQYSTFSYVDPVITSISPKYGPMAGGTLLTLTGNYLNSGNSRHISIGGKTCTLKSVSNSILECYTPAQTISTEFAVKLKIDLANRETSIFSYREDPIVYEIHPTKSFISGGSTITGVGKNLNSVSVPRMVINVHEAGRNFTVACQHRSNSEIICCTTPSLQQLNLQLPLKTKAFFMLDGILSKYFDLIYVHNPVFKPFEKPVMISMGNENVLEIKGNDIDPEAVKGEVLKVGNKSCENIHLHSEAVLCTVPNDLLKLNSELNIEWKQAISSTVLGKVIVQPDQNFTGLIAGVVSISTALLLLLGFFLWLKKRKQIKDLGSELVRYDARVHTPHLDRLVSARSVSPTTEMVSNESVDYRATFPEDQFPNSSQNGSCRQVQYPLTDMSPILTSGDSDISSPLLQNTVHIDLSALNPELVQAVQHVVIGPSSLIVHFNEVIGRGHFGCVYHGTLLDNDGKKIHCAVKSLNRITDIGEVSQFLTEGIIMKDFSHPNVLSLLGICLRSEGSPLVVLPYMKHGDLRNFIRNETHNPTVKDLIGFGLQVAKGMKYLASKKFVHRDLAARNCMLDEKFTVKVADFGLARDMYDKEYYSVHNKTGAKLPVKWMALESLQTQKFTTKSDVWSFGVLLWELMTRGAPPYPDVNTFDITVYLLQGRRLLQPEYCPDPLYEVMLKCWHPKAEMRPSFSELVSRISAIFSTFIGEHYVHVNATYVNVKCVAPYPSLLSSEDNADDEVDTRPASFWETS

[21] = molecular target: 3-phosphoinositide-dependent protein kinase 1 (Homo sapiens) (UniProt O15530); experiment: Inhibition of Phosphatidylinositol-trisphosphate-dependent kinase 1 at 10 uM
[22] = molecular target: Proto-oncogene tyrosine-protein kinase Src (Homo sapiens) (UniProt P12931); experiment: Inhibition of Protein kinase Src at 10 uM; in short: as §1

inhibition [1]: 44%
inhibition [2]: 30%
inhibition [3]: 31%
IC50 [4]: 80 nM
inhibition [5]: 32%
inhibition [6]: 36%
inhibition [7]: 51%
inhibition [8]: 23%
inhibition [9]: 11%
inhibition [10]: 25%
inhibition [11]: 12%
inhibition [12]: 21%
inhibition [13]: 30%
inhibition [14]: 97%
inhibition [15]: 51%
inhibition [16]: 29%
inhibition [17]: 54%
inhibition [18]: 41%
inhibition [19]: 30%
inhibition [20]: 40%
inhibition [21]: 9%
inhibition [22]: 0%
SMILES: O=C(O)Cc1c2ccccc2n2c1[nH]c(=O)c1ccccc12

inhibition [14]: 12%
SMILES: Cc1c2ccccc2n2c1nc(O)c1ccccc12

inhibition [14]: 48%
SMILES: OCCc1c2ccccc2n2c1nc(O)c1ccccc12
